Test results as given in publication PMC6279569 (Clinical cancer research : an official journal of the …, 2018).

Assays:
[1] = test system: γH2A.X, caspase-3 and caspase-9 in cancer cells; experiment: Western blot, cancer cells; assay type: cell-based, human
Outline: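 Conditions: SK-N-DZ cells with 3 µM AOH39 for 0, 6 or 24 h; cancer cells with 500 nM AOH1160 for the indicated times. Cells were lysed in Laemmli buffer, sonicated, run on 4–12% SDS-PAGE and blotted to nitrocellulose. After 5% milk block, blots were probed for γH2A.X, total H2A.X, cleaved and full-length caspase-3, and cleaved caspase-9. Detection used peroxidase secondaries and ECL.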

[2] = test system: non-malignant cells (PBMC, 7SM0032, MCF10A, mammary epithelial cells, small airway epithelial cells); experiment: Cell growth, CellTitor-Glo assay, non-malignant cells; assay type: cell-based; settings: human PBMCs, 7SM0032 cells
[3] = Stability in plasma, monkey; assay type: in vitro ADME; settings: 37°C
Outline: (§1)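 Test compound was incubated in plasma at 37 °C, with aliquots removed at various times. Remaining parent was quantified by LC-MS/MS (UPLC gradient, positive-ion electrospray) and expressed as percent of input concentration.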

γH2A.X in 7SM0032 cells = experiment: Western blot, non-malignant cells; assay type: cell-based, human; settings: 500 nM AOH1160
Outline: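 7SM0032 cells treated with 500 nM compound for the indicated times, then lysed directly in Laemmli buffer on the plate. Immunoblot membranes blocked in 5% nonfat milk and probed with anti-γH2A.X. Detection with peroxidase-conjugated secondary antibody and ECL.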

Recombinant human PCNA = Recombinant human PCNA (Homo sapiens, UniProt P12004); experiment: Saturation Transfer Difference; assay type: binding; settings: T3 50 µM, AOH1160 expected 16 µM, 1 µM PCNA
Outline: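 Recombinant human PCNA (1 µM) in 15 mM D₂O phosphate buffer, pH 7.2, with 10 µM deuterated DTT and 2% D₆-DMSO. T3 (50 µM) was run with and without test compound; 4 µM DSS served as internal reference for ligand concentration. Spectra were taken at 25 °C, 700 MHz, cryoprobe. Saturation was at 0.9 ppm and reference at −30 ppm, acquired interleaved. STD = (I_Ref − I_STD)/I_Ref.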

SK-N-DZ and H524 cells = experiment: Cell cycle analysis by PI flow cytometry, cancer cells; assay type: cell-based, human
[4] = Stability in plasma, human; assay type: in vitro ADME; settings: 37°C
Outline: as §1

normal neural stem cells = experiment: Cell growth of normal neural stem cells; assay type: cell-based; settings: 1 µM, 72 hours; NSC005-007
Outline: (§2)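 Cells derived from WHO grade IV glioblastoma or primary brain tissue, grown as neurospheres in DMEM/F12 with 20 ng/ml EGF, 20 ng/ml FGF, 5 µg/ml heparin, B27 and 2 mM L-glutamine. Seeded at 5 × 10³/ml or 3 × 10⁴/ml. Given DMSO or 1 µM compound for 72 h. Growth read by CellTiter-Glo luminescence relative to DMSO control, ± S.D.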

Pharmacokinetic = assay type: in vivo, ES1^e/SCID mice
Outline: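 Test compound was dissolved at 60 °C under nitrogen in vehicle (Kolliphor HS 15, Poloxamer 407, BHA, BHT, propyl gallate). It was diluted to 4 mg/mL in 1:1 water:vehicle just before dosing and given orally at 40 mg/kg to male and female ES1^e/SCID mice. Plasma was taken by cardiac puncture at 0–24 h (3 male + 3 female per time point). Levels were measured by LC-MS/MS (positive ESI, MRM); PK parameters were derived by non-compartmental analysis.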

[5] = mouse, in vivo
[6] = Stability in plasma, Es1e/SCID mice; assay type: in vitro ADME; settings: Es1^e/SCID mouse plasma, 37°C
Outline: as §1

7SM0032 and SAEC cells = experiment: Cell cycle analysis by PI flow cytometry, non-malignant cells; assay type: cell-based, human; settings: 500 nM AOH1160
Outline: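 7SM0032 cells (hEPM-1 medium) and SAEC (SAGM medium), 37°C, 5% CO2. Seeded at 1×10⁵/ml and attached overnight. Exposed to 500 nM test compound for the indicated time (methods: 6 or 24 h). Fixed in 60% ethanol, stained with propidium iodide, and analysed by flow cytometry. Cell-cycle populations, including sub-G1, were modelled from PI intensity.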

[7] = test system: HR-mediated DSB repair in DR-GFP cells; experiment: Double stranded DNA break repair assay, DR-GFP; assay type: cell-based
Outline: (§3)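 U2OS-derived reporter lines carry stable GFP reporters: DR-GFP for HR and EJ5-GFP for end joining. Cells were grown in DMEM/10% FBS, seeded at 2.5×10⁴ cells/cm² and attached overnight. They were lipofected with an I-SceI expression plasmid; after 3 h, medium was replaced with fresh medium containing test compound at various concentrations (DMSO control). GFP-positive fraction was measured by flow cytometry 3 d post-transfection, relative to control.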

glioblastoma stem cells = experiment: Cell growth of glioblastoma stem cells; assay type: cell-based, human; settings: 1 µM, 72 hours; PBT003, PBT707, PBT017
Outline: as §2

human TRβ = target: T1, human TRβ (Homo sapiens, UniProt P10828); experiment: Human thyroid hormone receptor beta; assay type: cell-based; settings: various concentrations, 24 h
T1 sequence (P10828 1-461): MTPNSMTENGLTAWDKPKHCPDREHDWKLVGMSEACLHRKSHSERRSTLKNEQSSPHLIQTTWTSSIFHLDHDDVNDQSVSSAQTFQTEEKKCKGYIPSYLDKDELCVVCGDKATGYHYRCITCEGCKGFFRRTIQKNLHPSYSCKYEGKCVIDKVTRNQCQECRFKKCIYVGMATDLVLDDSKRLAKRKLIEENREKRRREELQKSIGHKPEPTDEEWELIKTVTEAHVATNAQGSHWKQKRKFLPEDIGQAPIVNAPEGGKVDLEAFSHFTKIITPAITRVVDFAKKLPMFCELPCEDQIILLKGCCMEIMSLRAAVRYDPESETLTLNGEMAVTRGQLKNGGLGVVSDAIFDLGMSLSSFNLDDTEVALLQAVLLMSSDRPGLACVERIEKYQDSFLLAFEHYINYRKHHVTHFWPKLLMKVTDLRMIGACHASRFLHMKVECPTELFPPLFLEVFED
Outline: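 Commercial reporter cells constitutively expressing human TRβ, with luciferase driven by a TRβ-responsive promoter. Treated for 24 h with various concentrations of T3 (reference agonist) or test compound. TRβ activity read as luciferase relative luminescence units on a plate reader.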

[8] = Stability in plasma, canine; assay type: in vitro ADME; settings: 37°C
Outline: as §1

carboxyl esterase, ES-1 = target: T2, carboxyl esterase, ES-1 (Mus musculus, UniProt P23953); experiment: Stability in plasma, rodent; assay type: in vitro ADME
T2 sequence (P23953 19-554): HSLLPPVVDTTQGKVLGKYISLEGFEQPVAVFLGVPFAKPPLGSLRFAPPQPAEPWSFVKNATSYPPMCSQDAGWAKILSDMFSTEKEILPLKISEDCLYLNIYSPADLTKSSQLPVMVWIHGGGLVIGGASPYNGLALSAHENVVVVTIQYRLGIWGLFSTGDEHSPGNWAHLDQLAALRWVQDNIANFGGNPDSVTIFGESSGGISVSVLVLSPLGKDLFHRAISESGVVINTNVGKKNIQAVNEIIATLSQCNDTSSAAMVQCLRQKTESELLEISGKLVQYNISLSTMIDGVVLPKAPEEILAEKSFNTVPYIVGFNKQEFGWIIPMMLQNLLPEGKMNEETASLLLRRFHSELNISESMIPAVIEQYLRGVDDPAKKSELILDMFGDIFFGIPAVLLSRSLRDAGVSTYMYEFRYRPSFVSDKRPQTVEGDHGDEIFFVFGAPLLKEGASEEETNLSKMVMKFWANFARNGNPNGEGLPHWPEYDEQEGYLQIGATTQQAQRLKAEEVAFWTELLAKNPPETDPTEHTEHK
Outline: as §1

7SM0032 cells = experiment: TUNEL assay, non-malignant cells; assay type: cell-based; settings: 500 nM AOH1160, 24 h
Outline: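 7SM0032 cells (hEPM-1 medium, 37°C, 5% CO2) seeded at 1×10⁵/ml on chamber slides. Once attached, treated with 500 nM compound for 24 h. Fixed and labelled by TUNEL using a TMR-red in situ cell death kit. Red fluorescence at free DNA ends scored as apoptotic cells.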

SK-N-DZ cells = experiment: TUNEL assay, cancer cells; assay type: cell-based, human; settings: 500 nM AOH1160, 24 h
Outline: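 Cells were seeded at 1×10⁵/ml on chamber slides. Once attached, they were treated 24 h with 500 nM test compound, then fixed. Apoptosis was detected by TUNEL with a TMR red in situ cell death kit; red TMR fluorescence marks free DNA ends.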

[9] = test system: SK-N-BE(2)c, H82 and H526 cells; experiment: DNA combing analysis of replication fork extension; assay type: cell-based, human; settings: 0.2 µM, 20 minutes, vs untreated control
Outline: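 Synchronized S-phase cells (DMEM, 10% FBS) pulsed with CldU for 10 min, washed, then IdU for 20 min with or without 0.2 µM compound. Cells lysed on slides and DNA fibres spread. Fibres immunostained for CldU (green) and IdU (red). Segment lengths from more than 30 fibres averaged ± SD. IdU lengths compared with the untreated control by Student's t-test.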

SK-N-DZ NB cells = experiment: Clonogenic assay with cisplatin, SK-N-DZ; assay type: cell-based, human; settings: 500 nM AOH1160, 18 h
Outline: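 300 SK-N-DZ cells per 60-mm dish, attached overnight, then treated 18 h with or without various cisplatin concentrations, with or without 500 nM test compound. After two washes, cells were grown 3 weeks in fresh medium changed every 3 d. Colonies were stained with 0.5% crystal violet and counted. Combination index used the Bliss independence model: CI = (E_A+E_B−E_A*E_B)/E_AB.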

[10] = test system: xenograft tumors of SK-N-BE(2)c, SK-N-AS, MDA-MB-468 and H82; experiment: In vivo xenograft tumor model; settings: 40 mg/kg once daily by oral gavage
[11] = test system: EJ-mediated DSB repair in EJ5-GFP cells; experiment: Double stranded DNA break repair assay, EJ5-GFP; assay type: cell-based; settings: 4 µM AOH39
Outline: as §3

Sequence of Recombinant human PCNA (P12004 whole entry): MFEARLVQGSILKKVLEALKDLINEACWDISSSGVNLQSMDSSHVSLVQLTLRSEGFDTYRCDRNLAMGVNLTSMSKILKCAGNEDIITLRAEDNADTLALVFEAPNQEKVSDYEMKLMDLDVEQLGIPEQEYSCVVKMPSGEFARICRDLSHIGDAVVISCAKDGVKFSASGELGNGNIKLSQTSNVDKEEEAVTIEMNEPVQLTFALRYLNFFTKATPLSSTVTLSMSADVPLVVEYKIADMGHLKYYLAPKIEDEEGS

## O=C(CNC(=O)c1cccc2ccccc12)Nc1ccccc1Oc1ccccc1 [AOH1160]
[1]; cancer cells, 500 nM AOH1160
  caspase activation: activation of caspase-3 and caspase-9
  γH2A.X levels: increases γH2A.X levels
[2]
  concentration up to which not significantly toxic: at least 5 µM
[3]
  stability in plasma: stable
γH2A.X in 7SM0032 cells
  intracellular γH2A.X level in non-malignant cells: Nor does it increase intracellular γH2A.X level
Recombinant human PCNA
  effect on STD values of T3: caused reduction of STD values of T3
SK-N-DZ and H524 cells; 500 nM AOH1160
  apoptosis (sub-G1 population): promotes apoptosis
SK-N-DZ and H524 cells; neuroblastoma and small cell lung cancer cells, 500 nM AOH1160
  cell cycle effect: causes cell cycle arrest
[4]
  stability in plasma: stable
Normal neural stem cells
  growth of normal neural stem cells: without significantly affecting the growth of normal neural stem cells
Pharmacokinetic; PO, 40 mg/kg
  half-life in vivo: about 3.5 h
  oral availability: available to the animal through the oral dosing route
  peak concentration (CMAX): well above the calculated IC50 of most cancer cell lines
Pharmacokinetic; mouse, in vivo
  metabolites in animal plasma: Metabolites derived from AOH1160 hydroxylation were observed
[5]
  toxicity in repeated dose study: No significant toxicity was observed
[6]
  stability in plasma: stable
7SM0032 and SAEC cells
  cell cycle profiles of non-malignant cells: doesn’t significantly change the cell cycle profiles
15 mM D2O phosphate buffer, 2% D6-DMSO, determined by 1D NMR spectra
  maximum concentration achievable under STD NMR condition: approximately 14.5 µM
Not told
  permeability: high permeability
[7]; various concentrations of AOH1160
  HR-mediated DNA repair: blocks DNA repair in DR-GFP
Glioblastoma stem cells
  growth of glioblastoma stem cells: inhibited the growth of glioblastoma stem cells
Human TRβ
  thyroid hormone activity in TR reporter assay: neither AOH1160 nor AOH39 showed any thyroid hormone activity
[8]
  stability in plasma: stable
Carboxyl esterase, ES-1; amide hydrolysis
  sensitivity to cleavage by ES-1: sensitive to cleavage by the carboxyl esterase, ES-1
Carboxyl esterase, ES-1; rodent plasma, 37°C
  stability in plasma: not stable
7SM0032 cells
  apoptosis by TUNEL in non-malignant cells: Nor does it increase intracellular γH2A.X level (Fig 4b) or induce apoptosis
SK-N-DZ cells
  apoptosis by TUNEL: increase in apoptosis
[9]
  length of IdU-incorporated DNA strands (replication fork extension): significantly shorter IdU-incorporated DNA strands
SK-N-DZ NB cells
  sensitivity to cisplatin, colony formation: more sensitive to cisplatin treatment in the presence of AOH1160
[10]; vs vehicle
  tumor burden: significantly reduced tumor burden
[10]; data not shown
  death or weight loss: did not cause any death or significant weight loss

## O=C(CNC(=O)c1cccc2ccccc12)Nc1ccccc1Cc1ccccc1 [AOH39]
[1]; SK-N-DZ, 3 µM AOH39
  intracellular γH2A.X levels: enhanced intracellular γH2A.X levels
SK-N-DZ and H524 cells; SK-N-DZ, 3 µM AOH39, 6 or 24 h
  cell cycle effect: caused cell cycle arrest of cancer cells at the S and, to a larger degree, G2/M phases
SK-N-DZ and H524 cells; SK-N-DZ, 3 µM AOH39, 24 h
  apoptosis (sub-G1 population): cancer cells start to die through apoptosis
[11]
  EJ-mediated DNA repair: without exerting any statistically significant effect on EJ
[7]; 4 µM AOH39
  HR-mediated DNA repair: inhibited HR-mediated DNA repair
Human TRβ
  thyroid hormone activity in TR reporter assay: neither AOH1160 nor AOH39 showed any thyroid hormone activity
